Data on two compounds can be found in ChEMBL document CHEMBL3603753, “Carbamoyl Triazoles, Known Serine Protease Inhibitors, Are a Potent New Class of Antimalarials” (J Med Chem, 2015).

In brackets after ≈: the same amount, converted by molar mass. Activity calls are given as the source filed them.

Data set [1] in a line: Passive permeability by PAMPA method. The format is ADME. As to conditions: read-out: permeability.
A short description of data set [2]: Inhibition of CYP3A (unknown origin) by 4VG metabolism assay. The format is ADME, Homo sapiens.
Data set [3] deals with Plasmodium falciparum. As to the kind of experiment: Antimalarial activity against Plasmodium falciparum infected in erythrocytes assessed as young trophozoites level at 10 times antimalarial IC50 level incubated for 24 and 48 hrs by Giemsa staining based microsocpy.
A further data set relates to Liver microsome. As to the kind of experiment: Intrinsic clearance in human liver microsomes. Type of data set: ADME. For orientation: Liver microsomes are a subcellular fraction often used to study metabolism.
Data set [4] concerns Plasmodium falciparum. Nature of the data set: Antimalarial activity against Plasmodium falciparum 3D7 infected in erythrocytes incubated for 72 hrs by [3H]hypoxanthine incorporation assay. The format is functional, organism-based.
Data set [5] deals with Plasmodium falciparum. As to the kind of experiment: Antimalarial activity against Plasmodium falciparum 3D7 infected in erythrocytes incubated for 48 hrs by [3H]hypoxanthine incorporation assay. The format is functional, organism-based.
The subject of data set [6] is Plasmodium falciparum. Nature of the data set: Antimalarial activity against Plasmodium falciparum assessed as parasite reduction ratio at 10 times antimalarial IC50 level over 48 hrs. Type of data set: functional. In outline: (§1)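 Parasite reduction ratio assay on P. falciparum with compound at 10× its Pf IC₅₀. Viable parasite decrease is followed over one life cycle (48 h), giving log₁₀ PRR and the time needed to kill 99.9% of parasites (PCT99.9%).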

Data set [7] can be described thus: Kinetic solubility of the compound by chemoluminescent nitrogen detection kinetic solubility assay. The format is physicochemical. Particulars: read-out: Kinetic_solubility.
Data set [8] has as its system Plasmodium falciparum. As to the kind of experiment: Antimalarial activity against Plasmodium falciparum 3D7 infected in erythrocytes incubated for 24 hrs by [3H]hypoxanthine incorporation assay. Type of data set: functional, organism-based.
The target of another data set is Albumin (Homo sapiens, UniProt P02768). Nature of the data set: Binding affinity to HSA. Type of data set: ADME. As to conditions: human serum albumin (HSA), read-out: PB (converted).
Data set [9] concerns Plasma. As to the kind of experiment: Stability in CD1 mouse plasma at 10 mM after 0.5 to 2 hrs by UPLC-MS/MS method. Type of data set: ADME, cell-free. As to conditions: 10000 µM.
A short description of data set [10]: Inhibition of CYP3A (unknown origin) by 4VR metabolism assay. The format is ADME, Homo sapiens.
In data set [11] the target is T1, Subtilisin-like protease 1 (Plasmodium falciparum, UniProt O61142).
T1 sequence (O61142 whole entry): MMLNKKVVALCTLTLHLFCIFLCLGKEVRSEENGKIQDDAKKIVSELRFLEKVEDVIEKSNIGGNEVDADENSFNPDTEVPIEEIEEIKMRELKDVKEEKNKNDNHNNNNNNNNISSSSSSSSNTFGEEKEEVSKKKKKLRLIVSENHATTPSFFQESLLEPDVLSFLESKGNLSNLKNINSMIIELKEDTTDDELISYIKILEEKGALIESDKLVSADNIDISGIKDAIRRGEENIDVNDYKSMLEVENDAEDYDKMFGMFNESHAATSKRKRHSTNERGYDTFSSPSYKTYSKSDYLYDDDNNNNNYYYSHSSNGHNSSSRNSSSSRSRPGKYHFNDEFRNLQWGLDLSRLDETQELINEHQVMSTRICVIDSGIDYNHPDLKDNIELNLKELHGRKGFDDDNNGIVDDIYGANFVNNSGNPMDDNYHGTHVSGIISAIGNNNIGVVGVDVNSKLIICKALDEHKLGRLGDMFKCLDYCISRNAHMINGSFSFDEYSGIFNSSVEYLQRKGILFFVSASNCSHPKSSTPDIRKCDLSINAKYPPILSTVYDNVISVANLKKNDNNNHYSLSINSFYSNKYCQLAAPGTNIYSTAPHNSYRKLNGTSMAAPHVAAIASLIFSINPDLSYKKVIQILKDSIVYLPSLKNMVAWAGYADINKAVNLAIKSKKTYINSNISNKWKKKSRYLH
Nature of the data set: Inhibition of Plasmodium falciparum recombinant SUB1 using SERA4st1F-6R12 substrate incubated for 55 mins by fluorescence spectrophotometry.

Data set [12] deals with Blood. Nature of the data set: Stability in CD1 mouse blood at 10 mM after 0.5 to 2 hrs by UPLC-MS/MS method. The format is ADME, tissue-based. Particulars: 10000 µM.
The next data set relates to Plasmodium berghei. Nature of the data set: Antimalarial activity against Plasmodium berghei infected in orally dosed mouse model of malaria infection. As to conditions: po. The format is functional. The essentials: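 Mice infected with P. berghei; compound given orally (p.o.) as 2 doses of 50 mg kg⁻¹.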
Data set [13] concerns Plasmodium falciparum. Nature of the data set: Antimalarial activity against Plasmodium falciparum assessed as time duration for 99.9% parasite killing at 10 times antimalarial IC50 level over 48 hrs. The format is functional. The essentials:
as §1

Data set [14] is described as follows: Half life in human liver microsomes. The format is ADME.
A short description of data set [15]: Half life in mouse liver microsomes. The format is ADME.
In another data set the target is Dipeptidyl peptidase 4 (Homo sapiens, UniProt P27487). As to the kind of experiment: Inhibition of DPP4 (unknown origin).
Data set [16] addresses Voltage-gated inwardly rectifying potassium channel KCNH2 (Homo sapiens, UniProt Q12809). As to the kind of experiment: Inhibition of human ERG by QPatch assay. A general note: Patch clamp records ionic current or voltage across a cell membrane.
A further data set deals with HepG2. As to the kind of experiment: Cytotoxicity against human HepG2 cells. The format is cell-based.
Data set [17] concerns Plasma. Nature of the data set: Stability in CD1 mouse plasma at 10 mM in presence of serine protease inhibitor PMSF after 0.5 to 2 hrs by UPLC-MS/MS method. The format is ADME, cell-free. As to conditions: 10000 µM.
Data set [18] has as its system Plasmodium falciparum. Nature of the data set: Antimalarial activity against Plasmodium falciparum infected in humanized SCID mouse model of malaria infection assessed as induction of phenotypic changes in parasite at 217 mg/kg, po measured 96 hrs post dose by microscopic and flow cytometry method. The format is functional, organism-based. The essentials:
(§2)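 P. falciparum-infected humanized mice, standard four-day test; compound given orally at several doses, vehicle (n = 4) and oral chloroquine 10 mg·kg⁻¹ (n = 2) as controls. Parasitemia followed per mouse. Peripheral blood sampled 96 h after starting treatment and analysed by microscopy and by flow cytometry gating infected human erythrocytes.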
A general note: In flow cytometry, cells or beads pass a laser one at a time.

Data set [19] relates to Plasmodium falciparum. As to the kind of experiment: Antimalarial activity against Plasmodium falciparum infected in humanized SCID mouse model of malaria infection assessed as induction of altered rings in parasite at 217 mg/kg, po measured 96 hrs post dose by microscopic and flow cytometry method. Type of data set: functional, organism-based. The essentials: as §2
The subject of data set [20] is Plasmodium falciparum. Nature of the data set: Antimalarial activity against Plasmodium Plasmodium falciparum infected in orally dosed humanized SCID mouse model of malaria infection. Type of data set: functional. Particulars: po. In outline:
as §2

Data set [21] has as its system Blood. As to the kind of experiment: Drug level in blood of Plasmodium falciparum infected humanized SCID mouse model of malaria infection at 217 mg/kg, po measured 96 hrs post dose. The format is ADME, organism-based. Particulars: in vivo.
For data set [22], the system named is Plasmodium falciparum. Nature of the data set: Antimalarial activity against Plasmodium falciparum infected in humanized SCID mouse model of malaria infection assessed as induction of abnormal trophozoites with hemozoin granules and pyknotic cells in parasite at 217 mg/kg, po measured 96 hrs post dose by microscopic and flow cytometry method. The format is functional, organism-based. In outline:
as §2

Sequence of Albumin (P02768 whole entry): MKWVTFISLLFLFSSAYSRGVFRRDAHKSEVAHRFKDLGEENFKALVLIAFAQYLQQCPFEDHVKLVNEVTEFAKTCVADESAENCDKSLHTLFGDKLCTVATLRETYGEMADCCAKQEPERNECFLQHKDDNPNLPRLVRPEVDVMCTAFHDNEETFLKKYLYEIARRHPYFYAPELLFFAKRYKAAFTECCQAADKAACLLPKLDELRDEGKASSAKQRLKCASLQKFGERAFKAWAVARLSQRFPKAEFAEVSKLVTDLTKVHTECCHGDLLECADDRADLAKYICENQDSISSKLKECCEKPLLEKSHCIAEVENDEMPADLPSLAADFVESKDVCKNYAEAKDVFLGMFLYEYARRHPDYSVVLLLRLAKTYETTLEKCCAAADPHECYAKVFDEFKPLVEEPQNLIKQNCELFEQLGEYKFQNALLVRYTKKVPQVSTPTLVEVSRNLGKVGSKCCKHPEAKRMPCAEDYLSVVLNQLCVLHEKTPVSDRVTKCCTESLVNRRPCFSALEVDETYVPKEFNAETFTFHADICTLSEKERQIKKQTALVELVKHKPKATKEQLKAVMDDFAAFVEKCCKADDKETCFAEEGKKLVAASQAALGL
Sequence of Voltage-gated inwardly rectifying potassium channel KCNH2 (Q12809 whole entry): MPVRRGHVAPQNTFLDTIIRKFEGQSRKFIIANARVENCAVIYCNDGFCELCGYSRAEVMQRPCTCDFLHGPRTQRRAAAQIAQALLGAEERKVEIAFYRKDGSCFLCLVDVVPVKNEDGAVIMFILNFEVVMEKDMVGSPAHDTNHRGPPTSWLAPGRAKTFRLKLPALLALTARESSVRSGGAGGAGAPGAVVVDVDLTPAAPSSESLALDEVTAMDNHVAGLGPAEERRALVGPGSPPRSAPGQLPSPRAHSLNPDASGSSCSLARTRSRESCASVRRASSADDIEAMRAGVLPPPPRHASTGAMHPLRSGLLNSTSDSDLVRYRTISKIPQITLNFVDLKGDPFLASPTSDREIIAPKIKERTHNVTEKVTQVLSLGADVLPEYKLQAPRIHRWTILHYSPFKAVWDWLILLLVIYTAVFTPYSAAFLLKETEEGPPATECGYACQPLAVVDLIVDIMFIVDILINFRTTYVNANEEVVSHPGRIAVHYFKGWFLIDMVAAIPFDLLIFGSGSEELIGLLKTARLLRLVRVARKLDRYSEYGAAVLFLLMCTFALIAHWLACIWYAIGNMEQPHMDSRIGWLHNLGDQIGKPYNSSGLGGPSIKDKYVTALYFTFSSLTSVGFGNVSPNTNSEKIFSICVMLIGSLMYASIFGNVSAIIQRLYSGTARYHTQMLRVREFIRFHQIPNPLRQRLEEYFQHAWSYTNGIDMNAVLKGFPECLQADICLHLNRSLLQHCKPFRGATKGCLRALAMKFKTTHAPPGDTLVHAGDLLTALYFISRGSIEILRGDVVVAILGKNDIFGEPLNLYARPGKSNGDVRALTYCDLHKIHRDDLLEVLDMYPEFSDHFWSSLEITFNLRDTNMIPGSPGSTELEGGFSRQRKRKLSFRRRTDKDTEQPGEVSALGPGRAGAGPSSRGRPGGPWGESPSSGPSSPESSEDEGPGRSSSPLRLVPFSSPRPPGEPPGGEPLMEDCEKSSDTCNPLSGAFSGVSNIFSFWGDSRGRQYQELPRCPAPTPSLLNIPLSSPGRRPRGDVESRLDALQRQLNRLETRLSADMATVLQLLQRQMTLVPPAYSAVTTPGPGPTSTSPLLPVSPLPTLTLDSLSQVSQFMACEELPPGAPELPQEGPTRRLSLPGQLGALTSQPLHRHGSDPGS
Sequence of Dipeptidyl peptidase 4 (P27487 whole entry): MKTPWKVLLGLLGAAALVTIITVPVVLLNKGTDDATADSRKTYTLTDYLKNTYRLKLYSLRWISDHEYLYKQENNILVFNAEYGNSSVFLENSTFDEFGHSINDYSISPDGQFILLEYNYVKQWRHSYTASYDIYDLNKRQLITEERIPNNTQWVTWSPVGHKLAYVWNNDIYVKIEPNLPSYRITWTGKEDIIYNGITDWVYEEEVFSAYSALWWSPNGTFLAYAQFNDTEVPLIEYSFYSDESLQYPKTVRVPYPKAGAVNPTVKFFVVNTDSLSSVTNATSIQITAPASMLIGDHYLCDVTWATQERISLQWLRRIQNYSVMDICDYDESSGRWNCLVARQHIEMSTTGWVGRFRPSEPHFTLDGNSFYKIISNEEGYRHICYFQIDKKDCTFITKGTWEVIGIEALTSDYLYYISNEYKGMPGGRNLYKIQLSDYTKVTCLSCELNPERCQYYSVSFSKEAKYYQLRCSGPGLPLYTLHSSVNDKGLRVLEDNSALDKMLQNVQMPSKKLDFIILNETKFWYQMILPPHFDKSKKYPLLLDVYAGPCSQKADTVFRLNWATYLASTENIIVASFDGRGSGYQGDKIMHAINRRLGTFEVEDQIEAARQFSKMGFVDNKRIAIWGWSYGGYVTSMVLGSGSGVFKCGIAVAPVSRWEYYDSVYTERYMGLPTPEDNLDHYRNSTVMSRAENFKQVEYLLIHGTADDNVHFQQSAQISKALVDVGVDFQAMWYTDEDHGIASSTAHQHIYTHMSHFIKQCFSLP

Take `CC(C)N(C)C(=O)n1cnc(S(=O)(=O)C2CC3CCC2C3)n1` (centres undefined): the Papp in data set [1] is above 30 ×10⁻⁶ cm/s. The IC50 (commonly the midpoint of a concentration-inhibition curve) in data set [2] is above 50000 nM; in the data set with Plasmodium falciparum [4], 28 nM; in the data set on Plasmodium falciparum [5], 16 nM; with Plasmodium falciparum [8], 49 nM; in data set [10] it was 31600 nM; in data set [11], “Not Active”. The concentration for half-maximal inhibition (IC50) on Dipeptidyl peptidase 4 is 9 nM; with HepG2, above 100000 nM. Moreover, the result in the data set on Plasmodium falciparum [3] was Active. In addition, in the data set on Liver microsome, the Intrinsic clearance came out at 1.6 mL/min/g. Moreover, in the data set with Plasmodium falciparum [6], the “log(ratio)” value is 3.1. For the same compound, in [7], the solubility kinetic was at least 500 µM. On Albumin, the fraction unbound was 0.42. Further, the Stability entry is recorded as “Unstable” in the data set with Plasma [9], “Unstable” in the data set with Blood [12] and “Stable” in the data set on Plasma [17]. The ED50 – broadly, the dose that gives a 50% effect, or the effect in half of the subjects – in the data set on Plasmodium berghei is above 50 mg/kg. In the data set on Plasmodium falciparum [13], the Time came out at 48 h. Moreover, the figures for the half-life in data set [14] and in data set [15] were above 30 min and 3.8 min, respectively. For the same compound, the “inhibition (INH)” value in data set [16] was “Not Active”.

As for `COc1ccc(CN(C)C(=O)n2cnc(S(=O)(=O)[C@@H]3C[C@H]4CC[C@@H]3C4)n2)cc1`, the outcome with Plasmodium falciparum [18], with Plasmodium falciparum [3], in the data set with Plasmodium falciparum [19] and with Plasmodium falciparum [22] was Active. Besides, the half-inhibitory concentration (IC50) with Plasmodium falciparum [5] was 10 nM; in [11], “Not Active”; in the data set on HepG2 it was above 100000 nM. Also, the 50% effect level in the data set with Plasmodium falciparum [20] (ED50) was put at a dose of 100 mg/kg. For the same compound, in the data set on Plasmodium falciparum [20], the ED90 came to 150 mg/kg. In [7], the solubility kinetic was 125 µM (≈ 50.6 µg/mL). In addition, the Drug uptake result with Blood [21] was “Not Active”. For the same compound, the half-life (commonly the time needed for the level to fall by half in the phase considered) in data set [15] was 22.6 min.
